Assay results: ChEMBL document CHEMBL1127484, “5-Aryl-3-(alkylthio)-4H-1,2,4-triazoles as selective antagonists of strychnine-induced convulsions and potential antispastic agents” (J Med Chem, 1994)

Experiments:
Mus musculus [1] = assay: Effective dose required for antagonist activity against pentylenetetrazole-induced seizures in mice when administered intraperitoneally; type: functional; settings: ip
Procedure, shortened: (§1)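 CD-1 male mice (18–26 g), groups of 5 or 10, housed individually, dosed ip in distilled H2O or H2O/Tween 80. Convulsant given 30 min later. Strychnine sulfate 2.7 mg/kg ip: protection = no tonic extension >15 min. MES 50 mA, 0.2 s, corneal: no tonic hind-limb extension. PTZ 60 mg/kg iv: no clonic seizures for 2 min. MPA 100 mg/kg iv: no seizures for 5 min. ED50 by quantal analysis from ≥4 doses, ≥10 mice each.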

[2] = Dose encompassing the 50% lethal effect was recorded when administered intraperitoneally in mice; Range is 400-800; type: ADME, organism-based; settings: mouse, in vivo, ip
Procedure, shortened: (§2)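 Deaths were recorded over the 7 days after dosing. The estimated LD50 was taken as the dose range spanning 50% lethality.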

Mus musculus [3] = assay: Effective dose required for antagonist activity against 3-mercaptopropionic-acid induced seizures in mice when administered intraperitoneally; type: functional; settings: ip; procedure, shortened: as §1
Mus musculus [4] = assay: Effective dose required for antagonist activity against maximal electroshock induced seizures in mice when administered intraperitoneally; type: functional; settings: ip; procedure, shortened: as §1
Mus musculus [5] = assay: Effective dose required for antagonist activity against strychnine induced seizures in mice when administered intraperitoneally; type: functional; settings: ip; procedure, shortened: as §1
[6] = Dose encompassing the 50% lethal effect was recorded when administered intraperitoneally in mice; type: ADME, organism-based; settings: mouse, in vivo, ip; procedure, shortened: as §2
Mus musculus [7] = assay: Effective dose required for antagonist activity against pentylenetetrazole-induced seizures in mice when administered intraperitoneally; Range is 100-200; type: functional; settings: ip; procedure, shortened: as §1
Mus musculus [8] = assay: Effective dose required for antagonist activity against strychnine induced seizures in mice when administered intraperitoneally; Range is 50-100; type: functional; settings: ip; procedure, shortened: as §1
Mus musculus [9] = assay: Effective dose required for antagonist activity against pentylenetetrazole-induced seizures in mice when administered intraperitoneally; Range is 50-100; type: functional; settings: ip; procedure, shortened: as §1
Mus musculus [10] = assay: Effective dose required for antagonist activity against maximal electroshock induced seizures in mice when administered intraperitoneally; Range is 100-200; type: functional; settings: ip; procedure, shortened: as §1
Mus musculus [11] = assay: Effective dose required for antagonist activity against maximal electroshock induced seizures in mice when administered intraperitoneally; Range is 50-100; type: functional; settings: ip; procedure, shortened: as §1

Structure (SMILES) | ED50 (Mus musculus [1]) [mg/kg] | LD50 [2] [mg/kg] | ED50 (Mus musculus [3]) [mg/kg] | ED50 (Mus musculus [4]) [mg/kg] | ED50 (Mus musculus [5]) [mg/kg] | LD50 [6] [mg/kg] | ED50 (Mus musculus [7]) [mg/kg] | ED50 (Mus musculus [8]) [mg/kg] | ED50 (Mus musculus [9]) [mg/kg] | ED50 (Mus musculus [10]) [mg/kg] | ED50 (Mus musculus [11]) [mg/kg]
Cn1c(-c2ccccc2)nnc1[S+](C)[O-] (stereo not drawn) | > 100 | 800 | > 100 | > 100 | 18.6 |  |  |  |  |  | 
Cn1c(-c2cccc3ccccc23)nnc1[S+](C)[O-] (stereo not drawn) | > 200 |  | > 200 | > 200 | > 200 | > 800 |  |  |  |  | 
CC[S+]([O-])c1nnc(-c2ccccc2)n1C (stereo not drawn) |  |  | > 200 | > 200 |  | > 800 | 200 |  |  |  | 
Cc1ccc(-c2nnc([S+](C)[O-])n2C)cc1 (stereo not drawn) | > 200 |  | > 200 | > 200 |  | > 800 |  | 100 |  |  | 
Cn1nc(-c2ccccc2)nc1S(C)(=O)=O | > 200 |  | > 200 | > 200 | > 200 | > 800 |  |  |  |  | 
CSc1nc(-c2ccccc2)nn1C |  |  | > 200 |  | > 200 | > 800 |  |  | 100 | 200 | 
CSc1nc(-c2ccccc2)n(C)n1 | > 100 |  | > 100 | > 100 | > 100 | > 800 |  |  |  |  | 
CSc1nnc(-c2ccccc2Cl)n1C | > 50 | 800 | > 50 | > 50 | > 50 |  |  |  |  |  | 
Cn1c(-c2cccc(F)c2)nnc1S(C)(=O)=O | > 200 |  | > 200 | > 200 | 12.1 | > 800 |  |  |  |  | 
Cn1nc(-c2ccccc2)nc1[S+](C)[O-] (stereo not drawn) |  | 800 | > 200 |  | > 200 |  |  |  | 100 |  | 100
CSc1n[nH]c(-c2ccc(F)cc2)n1 | > 200 |  | > 200 | > 200 | > 200 | > 800 |  |  |  |  | 
CSc1nnc(-c2ccc(C)cc2)n1C | > 100 | 800 | > 100 | > 100 |  |  |  | 100 |  |  | 
Cn1c(-c2cccs2)nnc1S(C)(=O)=O | > 200 |  | > 200 | > 200 | > 200 | > 800 |  |  |  |  | 
COc1ccc(-c2nnc(SC)n2C)cc1 | > 100 | 800 | > 100 | > 100 | > 100 |  |  |  |  |  | 
Cn1c(-c2ccccc2F)nnc1[S+](C)[O-] (stereo not drawn) | 57.9 |  | > 200 | > 200 | 20 | > 800 |  |  |  |  | 
CN1C(=O)CN=C(c2ccccc2)c2cc(Cl)ccc21 [DIAZEPAM] | 1.5 |  | 0.9 | 14.8 | 40.6 |  |  |  |  |  | 
CSc1nnc(-c2ccc(F)cc2)n1C | > 200 |  | > 200 | > 200 | 33.4 | > 800 |  |  |  |  | 
COc1ccc(-c2nnc(S(C)(=O)=O)n2C)cc1 | > 200 |  | > 200 | > 200 | > 200 | > 800 |  |  |  |  | 
Cn1nc(S(C)(=O)=O)nc1-c1ccccc1 | > 200 |  | > 200 | > 200 | > 200 | > 800 |  |  |  |  | 
Cn1nc([S+](C)[O-])nc1-c1ccccc1 (stereo not drawn) | > 200 |  | > 200 | > 200 | > 200 | > 800 |  |  |  |  | 
COc1ccc(-c2nnc([S+](C)[O-])n2C)cc1 (stereo not drawn) | > 100 | 800 | > 100 | > 100 |  |  |  | 100 |  |  | 
